Reference: BindingDB's records for doi:10.1021/jm000911j (Universidad De Valencia, 2000)

Target: Acyl carrier protein,/NADH dehydrogenase [ubiquinone] flavoprotein 1, mitochondrial (Bos taurus, UniProt P25708+P52505)
Assay: Inhibition of NADH oxidase activity.
Method in brief: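 Beef-heart submitochondrial particles (sonicated frozen-thawed mitochondria), preactivated with 300 µM NADH, assayed at 22 °C in 50 mM potassium phosphate pH 7.4, 1 mM EDTA (0.28 nM complex I). Aerobic oxidation of 75 µM NADH with no added quinone, followed at 340 nm. Ethanolic compound added cumulatively, 5 min on ice per step, ethanol ≤2%. IC50 is the final concentration giving 50% inhibition.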

Acyl carrier protein,/NADH dehydrogenase [ubiquinone] flavoprotein 1, mitochondrial, sequence (P25708 21-464 limits assumed, other chains not shown): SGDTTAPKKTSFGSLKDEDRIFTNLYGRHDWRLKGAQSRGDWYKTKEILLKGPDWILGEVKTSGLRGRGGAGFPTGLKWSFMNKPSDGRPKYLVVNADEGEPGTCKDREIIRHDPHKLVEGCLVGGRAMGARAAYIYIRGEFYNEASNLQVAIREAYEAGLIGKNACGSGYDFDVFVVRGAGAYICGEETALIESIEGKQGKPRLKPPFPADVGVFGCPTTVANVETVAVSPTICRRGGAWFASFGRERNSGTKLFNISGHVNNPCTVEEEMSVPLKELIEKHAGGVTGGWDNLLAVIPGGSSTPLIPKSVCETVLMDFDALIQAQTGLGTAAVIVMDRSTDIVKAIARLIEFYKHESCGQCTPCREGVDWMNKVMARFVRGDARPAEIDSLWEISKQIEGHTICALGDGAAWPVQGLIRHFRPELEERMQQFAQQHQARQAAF

IC50 [pM]	SMILES
340	CCCCCCCCCC[C@H](O)[C@H]1CC[C@H]([C@H]2CC[C@H]([C@H](O)CCCCC(CCCCCCCC3=C[C@H](C)OC3=O)N=O)O2)O1 (some centres not stated) [10-oxime-guanacone]
340	CCCCCCCCCCC(N=O)[C@H]1CC[C@@H]([C@@H]2CC[C@H]([C@H](O)CCCCCCCCCCC(CC3=C[C@H](C)OC3=O)N=O)O2)O1 (some centres not stated) [3-{13-Hydroxy-2-hydroxyimino-13-[5'-(1-hydroxyimino-undecyl)-octahydro-[2,2']bifuranyl-5-yl]-tridecyl}-5-methyl-5H-furan-2-one(4,24-didehydroxy-4,24-dihydroxyliminorolliniastatin-1)]
